In ChEMBL document CHEMBL1949565, “4-nitrobenzyloxycarbonyl derivatives of O(6)-benzylguanine as hypoxia-activated prodrug inhibitors of O(6)-alkylguanine-DNA alkyltransferase (AGT), which produces resistance to agents targeting the O-6 position of DNA guanine” (J Med Chem, 2011):
Activity calls are given as the source filed them. The calls are words filed in the database; no cut-off is given here.

Columns and labels:
[1] = species: Homo sapiens; assay: Inhibition of human recombinant AGT assessed as prevention of O6-(2-chloroethyl)guanine and N1,O6-ethanoguanine-DNA adduct repair at 0.1 uM after 30 mins by fluorescence assay
In short: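 Purified recombinant human AGT (~40 fmol) in stabilization buffer (20 mM Tris-HCl, 1 mM EDTA, 1 mg/mL BSA, 0.1 mM DTT, 2 μg/mL L1210 DNA, pH 7.4) preincubated with inhibitor 30 min, 37 °C. Then added to L1210 DNA substrate treated with a chloroethylating hydrazine (~50 fmol lesions), 30 min, 37 °C. Heated 50 °C 2–3 h. Cross-links quantified by Hoechst 33258 fluorescence before/after heat denaturation. Inhibition derived from remaining cross-link precursors.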

[2] = Prodrug activation assessed as formation of O6-benzylguanine under oxygen-deficient condition at 20 uM after 1 hr by HPLC analysis in presence of xanthine/xanthine oxidase
In short: (§1)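 Test agent at 20 μM (from DMSO) in 100 mM potassium phosphate pH 7.4 at 37 °C, with either cytochrome P450 reductase plus 1 mM NADPH, or 0.16 units/mL xanthine oxidase plus 1 mM xanthine. Oxygen deficiency came from glucose oxidase/catalase with 10 mM glucose. Aerobic mixtures omitted glucose and were shaken as shallow layers in sealed flasks. Samples at 0 and 1 h were quenched with acetonitrile and analysed by HPLC.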

[3] = species: Homo sapiens; assay: Inhibition of human recombinant AGT assessed as prevention of O6-(2-chloroethyl)guanine and N1,O6-ethanoguanine-DNA adduct repair at 50 uM after 30 mins by fluorescence assay
In short: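 About 40 fmol purified recombinant human AGT in stabilization buffer (20 mM Tris-HCl, 1 mM EDTA, BSA 1 mg/mL, 0.1 mM DTT, L1210 DNA, pH 7.4) preincubated with inhibitor for 30 min at 37 °C. It was then incubated 30 min at 37 °C with L1210 DNA bearing O6-chloroethylguanine/N1,O6-ethanoguanine lesions (~50 fmol). Unrepaired lesions were converted to cross-links at 50 °C for 2–3 h. Cross-linking was read by Hoechst 33258 fluorescence before and after heat denaturation.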

[4] = system: DU-145; assay: Prodrug activation in human DU145 cells assessed as formation of O6-benzylguanine under normoxic condition at 20 uM after 3 hrs by HPLC analysis; type: cell-based; settings: du-145, 3 h
In short: (§2)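 Cells at 10^7/mL with ~20 μM prodrug at 37 °C: EMT6 in DMEM with 10% FBS, DU145 in α-MEM with 10% FBS, each with 10 mM glucose. Normoxic suspensions were shaken as shallow layers in flasks. Oxygen-deficient incubations used sealed tubes with an extra 10 mM glucose, glucose oxidase 2 units/mL and catalase 120 units/mL. Samples at 0–3 h were acetonitrile-extracted and analysed by HPLC.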

[5] = system: EMT6; assay: Prodrug activation in mouse EMT6 cells assessed as formation of O6-benzylguanine under oxygen-deficient condition at 20 uM after 3 hrs by HPLC analysis; type: cell-based; settings: emt6, 3 h; in short: as §2
[6] = system: EMT6; assay: Prodrug activation in mouse EMT6 cells assessed as formation of O6-benzylguanine under normoxic condition at 20 uM after 3 hrs by HPLC analysis; type: cell-based; settings: emt6, 3 h; in short: as §2
[7] = Prodrug activation assessed as formation of O6-benzylguanine under oxygen-deficient condition at 20 uM after 1 hr by HPLC analysis in presence of NADPH:CYP450 reductase; type: ADME; in short: as §1
[8] = Prodrug activation assessed as formation of O6-benzylguanine under normoxic condition at 20 uM after 1 hr by HPLC analysis in presence of NADPH:CYP450 reductase; type: ADME; in short: as §1
[9] = Prodrug activation assessed as formation of O6-benzylguanine under normoxic condition at 20 uM after 1 hr by HPLC analysis in presence of xanthine/xanthine oxidase; in short: as §1
[10] = Prodrug activation assessed as formation of O6-benzylguanine in presence of Zn/EDTA
In short: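 Each agent at 50 μM in 50 mM Tris-HCl, 10 mM EDTA, pH 7.0, was shaken briefly with about 4 mg/mL Zn dust at room temperature. After centrifugation, the supernatant was analysed by reverse-phase HPLC with UV detection at 280 nm.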

[11] = system: DU-145; assay: Prodrug activation in human DU145 cells assessed as formation of O6-benzylguanine under oxygen-deficient condition at 20 uM after 3 hrs by HPLC analysis; type: cell-based; settings: du-145, 3 h; in short: as §2
[12] = system: DU-145; assay: Inhibition of AGT-mediated potentiation of laromustine-induced cytotoxicity in human DU145 cells at 40 uM pretreated for 6 hrs prior laromustine addition measured after 24 hrs incubation under oxygen deficiency condition by clonogenic assay; type: functional, cell-based
In short: (§3)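 DU145 monolayers seeded at 2.5 × 10^5 cells per flask and treated 3 days later. Pretreatment with prodrug for 6 h, then laromustine added in medium for 24 h at 37 °C; DMSO ≤ 0.05%. For oxygen deficiency, glucose oxidase 2 units/mL plus catalase 120 units/mL in high-glucose DMEM, with flasks nitrogen-flushed and sealed. Aerobic flasks were unsealed and lacked these enzymes. Colonies were crystal-violet stained after 10–14 days; plating in duplicate.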

[13] = system: DU-145; assay: Inhibition of AGT-mediated potentiation of laromustine-induced cytotoxicity in human DU145 cells at 40 uM pretreated for 6 hrs prior laromustine addition measured after 24 hrs incubation under normoxic condition by clonogenic assay; type: functional, cell-based; in short: as §3

Compound | inhibition [1] [%] | Drug metabolism [2] [µM] | inhibition [3] [%] | Drug metabolism [4] | Drug metabolism [5] | Drug metabolism [6] | Drug metabolism [7] [µM] | Drug metabolism [8] [µM] | Drug metabolism [9] [µM] | Drug degradation [10] [%molar] | Drug metabolism [11] | inhibition [12] | inhibition [13]
Nc1nc(OCc2ccccc2)c2nc[nH]c2n1 | 47 | – | – | – | – | – | – | – | – | – | – | – | –
O=C(Nc1nc(OCc2ccccc2)c2nc[nH]c2n1)OCc1ccc([N+](=O)[O-])cc1 | – | 2.8 | < 1 | Not Active | Active | Not Active | < 0.05 | < 0.05 | < 0.05 | 4 | – | – | –
CC(C)(OC(=O)Nc1nc(OCc2ccccc2)c2nc[nH]c2n1)c1ccc([N+](=O)[O-])cc1 | – | 14.8 | < 1 | Not Active | Active | Not Active | 13.9 | 0.1 | < 0.05 | 54.8 | Active | Active | inactive
CC(OC(=O)Nc1nc(OCc2ccccc2)c2nc[nH]c2n1)c1ccc([N+](=O)[O-])cc1 (stereo unspecified) | – | 11.6 | < 1 | Not Active | Active | Not Active | 0.1 | < 0.05 | < 0.05 | 35.4 | – | – | –
